In ChEMBL document CHEMBL1139464, “SAR and 3D-QSAR studies on thiadiazolidinone derivatives: exploration of structural requirements for glycogen synthase kinase 3 inhibitors” (J Med Chem, 2005) one finds IC50 and inhibition data, which are given here for 46 molecules.

For experiment [1], the target named is Glycogen synthase kinase-3 (Oryctolagus cuniculus). The experiment is described as follows: Inhibition of rabbit GSK3.
In experiment [2] the target is Tyrosine-protein kinase Lck (Homo sapiens) (UniProt P06239). The experiment can be described thus: Inhibition of protein kinase p56 at 10 uM. In outline: (§1)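 Pan-kinase selectivity screen run at an outside lab using previously described assays for each kinase. Activated kinase phosphorylates its appropriate peptide or protein substrate with test substance at 10 µM. Percent inhibition is taken against control incubations in which the inhibitor is replaced by DMSO, with staurosporine as reference. Reported as the mean of duplicate determinations.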

Experiment [3] concerns the target Epidermal growth factor receptor (Homo sapiens) (UniProt P00533). The experiment can be described thus: Inhibition of EGF tyrosine kinase at 10 uM. In outline: as §1
For experiment [4], the target named is Insulin receptor (Homo sapiens) (UniProt P06213). The experiment is described as follows: Inhibition of IRK at 10 uM. In outline: as §1
For experiment [5], the target named is Dual specificity mitogen-activated protein kinase kinase 1 (Homo sapiens) (UniProt Q02750). The experiment can be described thus: Inhibition of MEK1K at 10 uM. In outline:
as §1

Experiment [6] addresses Tyrosine-protein kinase ABL1 (Homo sapiens) (UniProt P00519). The experiment is described as follows: Inhibition of Abl kinase at 10 uM. In outline:
as §1

In experiment [7] the target is Mitogen-activated protein kinase; ERK1/ERK2 (Homo sapiens) (UniProt P27361+P28482). The experiment is described as follows: Inhibition of MAPK at 10 uM. The class given is protein assay. Put shortly:
as §1

Experiment [8] deals with CaM kinase II (Homo sapiens) (UniProt Q13557+Q13555+Q13554+Q9UQM7). The experiment can be described thus: Inhibition of CAMK2 at 10 uM. It is filed as protein assay. Put shortly:
as §1

Some results are limits rather than exact numbers.

Sequence of Insulin receptor (Homo sapiens) (P06213 28-758 limits assumed): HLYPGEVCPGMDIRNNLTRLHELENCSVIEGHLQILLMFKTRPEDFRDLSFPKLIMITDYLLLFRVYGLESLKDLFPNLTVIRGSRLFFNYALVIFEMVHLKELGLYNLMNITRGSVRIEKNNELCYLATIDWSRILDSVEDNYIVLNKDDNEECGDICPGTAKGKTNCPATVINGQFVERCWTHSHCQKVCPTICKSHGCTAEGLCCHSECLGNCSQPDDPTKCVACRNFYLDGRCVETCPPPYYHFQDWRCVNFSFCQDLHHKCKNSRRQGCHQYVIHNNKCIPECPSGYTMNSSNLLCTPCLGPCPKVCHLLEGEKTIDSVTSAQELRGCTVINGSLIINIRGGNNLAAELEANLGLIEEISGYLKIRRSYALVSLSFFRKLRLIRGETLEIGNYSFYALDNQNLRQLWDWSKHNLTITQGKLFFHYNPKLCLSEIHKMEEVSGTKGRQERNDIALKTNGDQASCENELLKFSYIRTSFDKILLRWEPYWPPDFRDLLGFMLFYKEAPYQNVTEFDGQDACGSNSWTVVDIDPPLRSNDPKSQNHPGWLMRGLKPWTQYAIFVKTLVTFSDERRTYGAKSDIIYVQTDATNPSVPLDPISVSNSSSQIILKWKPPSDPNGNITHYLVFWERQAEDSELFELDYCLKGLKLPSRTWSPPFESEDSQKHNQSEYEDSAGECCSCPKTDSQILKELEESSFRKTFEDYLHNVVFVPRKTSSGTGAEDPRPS
Sequence of Insulin receptor (Homo sapiens) (P06213 763-1382 limits assumed): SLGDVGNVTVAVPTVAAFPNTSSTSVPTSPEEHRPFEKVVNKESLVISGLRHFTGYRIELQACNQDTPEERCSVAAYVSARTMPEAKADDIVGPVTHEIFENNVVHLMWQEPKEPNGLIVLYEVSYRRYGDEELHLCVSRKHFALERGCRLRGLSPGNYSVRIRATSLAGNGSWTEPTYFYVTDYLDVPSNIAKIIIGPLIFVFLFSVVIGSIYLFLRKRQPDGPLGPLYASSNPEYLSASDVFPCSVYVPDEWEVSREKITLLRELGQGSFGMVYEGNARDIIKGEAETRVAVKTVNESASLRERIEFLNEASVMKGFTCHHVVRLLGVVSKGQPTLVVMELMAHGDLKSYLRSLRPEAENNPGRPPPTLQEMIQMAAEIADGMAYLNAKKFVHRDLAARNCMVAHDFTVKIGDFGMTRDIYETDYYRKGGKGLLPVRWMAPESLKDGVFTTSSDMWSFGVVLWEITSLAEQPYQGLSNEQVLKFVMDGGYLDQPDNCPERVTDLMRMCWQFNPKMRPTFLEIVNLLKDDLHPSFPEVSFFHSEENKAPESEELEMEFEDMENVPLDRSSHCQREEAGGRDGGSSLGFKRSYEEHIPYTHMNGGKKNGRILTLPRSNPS
Sequence of Tyrosine-protein kinase Lck (Homo sapiens) (P06239 2-509 limits assumed): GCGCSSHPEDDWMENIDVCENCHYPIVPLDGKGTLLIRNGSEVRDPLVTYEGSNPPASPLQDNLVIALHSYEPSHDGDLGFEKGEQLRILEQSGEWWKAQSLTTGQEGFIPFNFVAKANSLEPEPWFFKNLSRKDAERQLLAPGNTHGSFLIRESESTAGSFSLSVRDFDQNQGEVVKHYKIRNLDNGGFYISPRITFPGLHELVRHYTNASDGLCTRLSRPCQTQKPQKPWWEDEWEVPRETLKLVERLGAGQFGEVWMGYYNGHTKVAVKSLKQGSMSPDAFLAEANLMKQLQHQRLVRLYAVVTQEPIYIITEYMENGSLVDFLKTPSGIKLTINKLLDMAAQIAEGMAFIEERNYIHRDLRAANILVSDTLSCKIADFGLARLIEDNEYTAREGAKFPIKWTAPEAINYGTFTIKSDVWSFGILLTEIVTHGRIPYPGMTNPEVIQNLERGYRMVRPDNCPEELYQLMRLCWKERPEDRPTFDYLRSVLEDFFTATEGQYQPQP
Sequence of Dual specificity mitogen-activated protein kinase kinase 1 (Homo sapiens) (Q02750 whole entry): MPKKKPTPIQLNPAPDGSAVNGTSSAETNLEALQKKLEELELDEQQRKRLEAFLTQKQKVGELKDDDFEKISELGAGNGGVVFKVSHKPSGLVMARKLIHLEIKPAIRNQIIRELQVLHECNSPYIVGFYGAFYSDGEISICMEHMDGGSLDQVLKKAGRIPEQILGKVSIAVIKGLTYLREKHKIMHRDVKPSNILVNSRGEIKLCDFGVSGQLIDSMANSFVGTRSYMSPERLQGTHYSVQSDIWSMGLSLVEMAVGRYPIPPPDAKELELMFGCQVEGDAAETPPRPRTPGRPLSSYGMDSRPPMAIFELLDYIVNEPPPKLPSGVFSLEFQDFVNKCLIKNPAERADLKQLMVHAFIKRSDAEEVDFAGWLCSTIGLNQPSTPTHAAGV
Sequence of Epidermal growth factor receptor (Homo sapiens) (P00533 whole entry): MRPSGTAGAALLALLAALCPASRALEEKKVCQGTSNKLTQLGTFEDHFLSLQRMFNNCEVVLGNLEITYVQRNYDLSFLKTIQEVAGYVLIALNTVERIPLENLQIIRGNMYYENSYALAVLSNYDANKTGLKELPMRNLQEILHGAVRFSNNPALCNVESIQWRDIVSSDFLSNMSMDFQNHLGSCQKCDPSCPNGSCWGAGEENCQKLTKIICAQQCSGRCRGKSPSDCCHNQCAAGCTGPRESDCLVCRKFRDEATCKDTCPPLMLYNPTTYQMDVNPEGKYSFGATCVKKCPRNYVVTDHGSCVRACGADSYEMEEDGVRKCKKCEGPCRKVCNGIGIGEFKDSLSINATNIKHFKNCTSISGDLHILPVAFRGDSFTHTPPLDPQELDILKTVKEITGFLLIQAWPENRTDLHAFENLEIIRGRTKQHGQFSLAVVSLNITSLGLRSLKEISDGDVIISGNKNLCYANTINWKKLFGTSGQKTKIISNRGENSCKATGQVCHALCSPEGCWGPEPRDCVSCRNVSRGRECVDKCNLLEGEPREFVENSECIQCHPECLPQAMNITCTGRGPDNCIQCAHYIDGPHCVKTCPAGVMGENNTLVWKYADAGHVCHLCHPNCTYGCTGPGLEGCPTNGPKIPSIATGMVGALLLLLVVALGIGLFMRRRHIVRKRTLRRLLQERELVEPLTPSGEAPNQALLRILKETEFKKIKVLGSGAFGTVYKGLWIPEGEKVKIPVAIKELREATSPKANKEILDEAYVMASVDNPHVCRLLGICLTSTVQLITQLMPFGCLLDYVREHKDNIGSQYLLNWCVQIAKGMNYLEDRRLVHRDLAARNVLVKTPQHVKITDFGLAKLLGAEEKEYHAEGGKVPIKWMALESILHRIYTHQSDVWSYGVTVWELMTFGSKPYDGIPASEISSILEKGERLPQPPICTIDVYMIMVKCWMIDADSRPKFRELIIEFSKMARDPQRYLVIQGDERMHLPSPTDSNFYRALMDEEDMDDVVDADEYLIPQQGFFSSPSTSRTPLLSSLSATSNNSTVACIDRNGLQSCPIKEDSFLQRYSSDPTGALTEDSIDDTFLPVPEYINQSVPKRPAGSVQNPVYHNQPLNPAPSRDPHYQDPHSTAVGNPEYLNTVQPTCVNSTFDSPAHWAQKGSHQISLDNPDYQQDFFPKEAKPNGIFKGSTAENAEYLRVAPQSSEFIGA
Sequence of Mitogen-activated protein kinase; ERK1/ERK2 (Homo sapiens) (P27361 whole entry, looked up): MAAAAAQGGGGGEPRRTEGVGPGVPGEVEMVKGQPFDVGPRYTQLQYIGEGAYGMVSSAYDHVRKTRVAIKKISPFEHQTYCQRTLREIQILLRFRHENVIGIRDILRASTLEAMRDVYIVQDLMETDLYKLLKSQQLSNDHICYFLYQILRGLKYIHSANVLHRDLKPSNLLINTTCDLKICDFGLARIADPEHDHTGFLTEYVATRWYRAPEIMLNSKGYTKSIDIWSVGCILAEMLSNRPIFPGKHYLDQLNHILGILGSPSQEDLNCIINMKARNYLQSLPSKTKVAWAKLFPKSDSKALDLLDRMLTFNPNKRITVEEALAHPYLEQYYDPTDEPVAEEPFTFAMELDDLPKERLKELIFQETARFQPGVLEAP
Sequence of Mitogen-activated protein kinase; ERK1/ERK2 (Homo sapiens) (P28482 whole entry, looked up): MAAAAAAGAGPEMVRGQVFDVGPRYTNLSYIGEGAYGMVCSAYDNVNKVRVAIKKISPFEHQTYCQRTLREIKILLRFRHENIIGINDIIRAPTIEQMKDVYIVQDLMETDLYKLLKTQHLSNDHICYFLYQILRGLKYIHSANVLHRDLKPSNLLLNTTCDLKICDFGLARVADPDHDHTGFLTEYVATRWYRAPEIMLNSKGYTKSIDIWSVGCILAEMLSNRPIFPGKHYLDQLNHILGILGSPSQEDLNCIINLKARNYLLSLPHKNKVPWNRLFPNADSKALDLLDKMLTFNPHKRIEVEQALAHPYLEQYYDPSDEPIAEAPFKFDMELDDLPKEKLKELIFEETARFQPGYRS

Consider `O=c1ssc(=O)n1Cc1ccccc1`, for which the IC50 in experiment [1] amounted to 12 µM.
For the molecule `CCOC(=O)Cn1c(=O)sn(C)c1=O`, the inhibition in experiment [2] is under 10%; in experiment [3], 19%; in experiment [4] it was 50%; in experiment [5], 19%; in experiment [6], under 10%; in experiment [7], under 10%. In experiment [8], this molecule registered an inhibition of 15%. Further, in experiment [1], the IC50 turned out to be 2 µM.
`COc1ccc(CN2C(=O)C=CC2=O)cc1` registered an IC50 in experiment [1] of 2.5 µM.
In turn, `NN1C(=O)CSC1=S` [AMINORHODANINE] gave an IC50 in experiment [1] of 100 µM.
In the case of `O=C1CNC(=O)N1` [HYDANTOIN], the IC50 in experiment [1] turned out to be 100 µM.
On the same count and under the same terms, with `O=C(CN1C(=O)CSC1=S)c1ccccc1` the figure was 50 µM; with `Cn1c(=O)ssc1=O`, 100 µM.
Still for that read-out and setting: with `O=C1CCC(=O)C1` the figure was over 100 µM; with `Cc1ccc(-n2c(=O)sn(C)c2=O)cc1`, 5 µM; with `O=C1CCCN1Cc1ccccc1`, over 100 µM.
On the same count and under the same terms, with `CCCn1sc(=O)n(CC)c1=O` the figure was 10 µM; with `O=C1C=CC(=O)C1`, 12 µM; with `O=C(O)CN1C(=O)CSC1=S` [RHODANINE-3-ACETIC ACID], 100 µM.
In experiment [1], `C1=CCN(Cc2ccccc2)C1` gave an IC50 of over 100 µM.
`Cn1sc(=O)n(-c2cccc(Br)c2)c1=O` showed an IC50 in experiment [1] of 4 µM.
Same read-out and setting: the same measure for `O=C1CSC(=O)N1` [THIAZOLIDINEDIONE]: 100 µM.
`Cn1sc(=O)n(-c2ccc(C(F)(F)F)cc2)c1=O`: the inhibition is under 10% in experiment [2]; 17% in experiment [3]; 36% in experiment [4]; under 10% in experiment [5]; under 10% in experiment [6]; under 10% in experiment [7]. This molecule also displayed an inhibition in experiment [8] of under 10%. Also, in experiment [1], the IC50 amounted to 6 µM.
`CCn1sc(=O)n(-c2ccccc2)c1=O` showed an IC50 in experiment [1] of 6 µM.
On the same count and under the same terms, with `CCn1c(=O)sn(C(C)C)c1=O` the figure was 35 µM; with `Cn1c(=O)n(-c2ccccc2)c(=O)n1C`, 100 µM.
Same read-out and setting: the same measure for `Cn1sc(=O)n(-c2ccc(Cl)cc2)c1=O`: 4 µM.
`CCn1c(=O)sn(C)c1=O` returned an IC50 in experiment [1] of 5 µM.
Still for that read-out and setting: the same measure for `O=C1CCC(=O)N1Cc1ccccc1`: over 50 µM.
The molecule `O=C(Cn1c(=O)n(-c2ccccc2)c(=O)n1CC(=O)c1ccccc1)c1ccccc1` displayed an IC50 in experiment [1] of 100 µM.
Same read-out and setting: with `Cn1sc(=O)n(-c2ccc(F)cc2)c1=O` the figure was 4 µM; with `O=c1ssc(=O)n1-c1ccccc1`, 12 µM.
As to `CCn1sc(=O)n(-c2ccc([N+](=O)[O-])cc2)c1=O`, the inhibition in experiment [3] was 40%; in experiment [4] it was 46%; in experiment [5] it was under 10%; in experiment [6], under 10%; in experiment [7], 10%; in experiment [8] it was under 10%. The IC50 in experiment [1] turned out to be 8.5 µM.
Turning to `O=C(c1ccccc1)n1c(=O)n(-c2ccccc2)c(=O)n1C(=O)c1ccccc1`, the IC50 in experiment [1] was 100 µM.
On to `CCn1sc(=O)n(CC)c1=O`, for which the IC50 in experiment [1] worked out at 25 µM.
`Cn1sc(=O)n(-c2cccc3ccccc23)c1=O` had an IC50 in experiment [1] of 2 µM.
Still for that read-out and setting: with `CCn1sc(=O)n(Cc2ccccc2)c1=O` [KRM-7777] the figure was 7 µM; with `COc1ccc(CCN2C(=O)C=CC2=O)cc1`, 3 µM.
The same measure, in the same setting: the same measure for `O=C1C=CC(=O)N1CCCCCc1ccccc1`: 3 µM; for `Cn1sc(=O)n(C2CCCCC2)c1=O`: 100 µM.
Regarding `CCn1c(=O)sn(C2CCCCC2)c1=O`, the inhibition in experiment [2], in experiment [3], in experiment [4], in experiment [5], in experiment [6] and in experiment [7] was under 10% in each case. In addition, in experiment [8], the inhibition is 23%. Besides, in experiment [1], the half-inhibitory concentration (IC50) is 10 µM.
Regarding `O=C1CSC(=O)N1Cc1ccccc1`, the IC50 in experiment [1] is 100 µM.
Regarding `O=C1CNC(=O)N1Cc1ccccc1`, the IC50 in experiment [1] was 100 µM.
On the same count and under the same terms, the same measure for `COc1ccc(CCN2C(=O)CSC2=S)cc1`: 100 µM.
On to `Cn1sc(=O)n(Cc2ccccc2)c1=O`, for which the inhibition in experiment [2] was 35%; in experiment [3], 25%; in experiment [4], 20%; in experiment [5] it was under 10%; in experiment [6], under 10%; in experiment [7], under 10%. This molecule also showed an inhibition in experiment [8] of 16%.
`Cn1sc(=O)n(-c2ccc(Br)cc2)c1=O` had an IC50 in experiment [1] of 1.1 µM.
In experiment [1], `Cn1sc(=O)n(-c2ccccc2Br)c1=O` had an IC50 of 6 µM.
Same read-out and setting: the same measure for `CCOC(=O)CN1C(=O)C=CC1=O`: 3 µM; for `Cn1sc(=O)n(-c2ccccc2)c1=O`: 2 µM; for `O=C1C=CC(=O)N1CCc1ccccc1`: 2 µM.
As to `O=C1CSC(=S)N1CCc1ccccc1`, the IC50 in experiment [1] came out at 35 µM.
Consider `O=c1sn(Cc2ccccc2)c(=O)n1Cc1ccccc1`, for which the inhibition in experiment [2] is 27%; in experiment [3] it was under 10%; in experiment [4], 19%; in experiment [5], under 10%; in experiment [6], under 10%; in experiment [7] it was under 10%. Further, the inhibition in experiment [8] amounted to 35%. Moreover, in experiment [1], the IC50 is 10 µM.

Usually IC50 stands for the concentration that inhibits the measured activity by half. A higher IC50 goes with lower potency. For orientation: inhibition means how much of the control response was suppressed. High values mean a strong effect, low ones a weak effect.
